Test results reported in ChEMBL document CHEMBL2331336, “Discovery and structure-activity relationship of 1,3-cyclohexyl amide derivatives as novel mGluR5 negative allosteric modulators” (Bioorg Med Chem Lett, 2013).
In brackets after ≈: the same amount, converted by molar mass. Activity calls are given as the source filed them. The rule behind the calls is not given here.

Columns and labels:
[1] = target: T1, Metabotropic glutamate receptor 5 (Homo sapiens, UniProt P41594); assay: Antagonist activity at human mGluR5 expressed in HEK293 cells assessed as inhibition of Ca2+ mobilization by FLIPR assay; assay type: functional, cell-based
[2] = target: T1, Metabotropic glutamate receptor 5; assay: Displacement of [3H]-ABP688 from human mGluR5 expressed in HEK293 cells after 60 mins by scintillation counting; assay type: cell-based
[3] = test system: Mus musculus; assay: Anxiolytic-like activity in mouse at 30 mg/kg, sc measured after 1 hr by marble burying test; assay type: functional, organism-based; design: dose 30 mg/kg
Method in brief: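 Male CD-1 mice, n = 12 per group, given 3, 10 or 30 mg/kg sc in 20% HPβCD (5 mL/kg); buspirone 10 mg/kg sc in water as positive control. Mice were placed singly in cages for a 30 min session, and marbles buried out of 20 were counted. One-way ANOVA with Dunnett's test.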

[4] = Ratio of fraction unbound in brain to plasma of CD-1 mouse brain at 10 mg/kg, sc at 1 hr; assay type: ADME, organism-based; design: dose 10 mg/kg, route subcutaneous; conditions: in vivo
Method in brief: (§1)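 CD-1 mice (n = 2), 10 mg/kg SC in 20% hydroxypropyl-β-cyclodextrin in water. Brain and plasma sampled at 1 h; averages reported. Quantification limits were 2 ng/g for brain and 2 ng/mL for plasma. Kupp is the ratio of unbound brain to unbound plasma concentration.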

[5] = Ratio of drug uptake in brain to plasma of CD-1 mouse at 10 mg/kg, po at 1 hr; assay type: ADME, organism-based; design: dose 10 mg/kg, route oral; conditions: read-out: BPR
[6] = Plasma concentration in CD-1 mouse at 10 mg/kg, po at 1 hr; assay type: ADME, organism-based; design: dose 10 mg/kg, route oral
[7] = Drug uptake in CD-1 mouse brain at 10 mg/kg, po at 1 hr; assay type: ADME, organism-based; design: dose 10 mg/kg, route oral; conditions: read-out: Drug uptake
[8] = Ratio of drug uptake in brain to plasma of CD-1 mouse at 10 mg/kg, sc at 1 hr; assay type: ADME, organism-based; design: dose 10 mg/kg, route subcutaneous; conditions: read-out: BPR; method in brief: as §1
[9] = Drug uptake in CD-1 mouse brain at 10 mg/kg, sc at 1 hr; assay type: ADME, organism-based; design: dose 10 mg/kg, route subcutaneous; conditions: read-out: Drug uptake; method in brief: as §1
[10] = Plasma concentration in CD-1 mouse at 10 mg/kg, sc at 1 hr; assay type: ADME, organism-based; design: dose 10 mg/kg, route subcutaneous; method in brief: as §1
[11] = test system: Plasma; assay: Fraction unbound in mouse plasma; assay type: ADME, cell-free
[12] = Fraction unbound in mouse brain; assay type: ADME, tissue-based
[13] = test system: Liver microsomes; assay: Intrinsic clearance in rat liver microsomes; assay type: ADME, Microsome
[14] = test system: Liver; assay: Intrinsic clearance in mouse liver microsomes; assay type: ADME, Microsome
[15] = test system: Liver microsomes; assay: Intrinsic clearance in human liver microsomes; assay type: ADME, Microsome; design: unit not given here
[16] = target: T2, Metabotropic glutamate receptor 1 (Rattus norvegicus, UniProt P23385); assay: Agonist activity at rat mGluR1 expressed in HEK293 cells assessed as Ca2+ mobilization by FLIPR assay; assay type: functional, cell-based
Method in brief: (§2)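 Rat mGluR1 stably in HEK293 cells (1.5% calf serum medium), seeded 24 h earlier, Fluo-4 loaded 1 h at 37 °C in HBSS/HEPES pH 7.4 with probenecid. Curves fitted with Hill equation.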

[17] = target: T2, Metabotropic glutamate receptor 1; assay: Antagonist activity at rat mGluR1 expressed in HEK293 cells assessed as inhibition of Ca2+ mobilization by FLIPR assay; assay type: functional, cell-based; method in brief: as §2
[18] = test system: Rattus norvegicus; assay: AUC ( 0 to infinity) in Sprague-Dawley rat at 2 mg/kg, po; assay type: ADME, organism-based, Plasma; design: dose 2 mg/kg, route oral, time infinity; conditions: in vivo
Method in brief: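 Sprague-Dawley rats (n = 2), cross-over design with 24 h washout between routes; 2 mg/kg oral in 20% hydroxypropyl-β-cyclodextrin in water; plasma AUC0-inf derived from concentration–time profile.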

[19] = test system: Rattus norvegicus; assay: Plasma clearance in Sprague-Dawley rat at 1 mg/kg, iv or 2 mg/kg, po relative to hepatic blood flow; assay type: ADME, organism-based; conditions: in vivo
Method in brief: (§3)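 Sprague-Dawley rats (n = 2) dosed in a cross-over design with a 24 h washout: 1 mg/kg IV and 2 mg/kg PO in 20% hydroxypropyl-β-cyclodextrin in water. Rat hepatic blood flow was taken as 20 mL/min.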

[20] = test system: Rattus norvegicus; assay: Bioavailability in Sprague-Dawley rat at 1 mg/kg, iv or 2 mg/kg, po; assay type: ADME, organism-based; conditions: in vivo; method in brief: as §3
[21] = test system: Rattus norvegicus; assay: AUC ( 0 to infinity) in Sprague-Dawley rat at 1 mg/kg, iv; assay type: ADME, organism-based, Plasma; design: time infinity, dose 1 mg/kg, route intravenous; conditions: in vivo
Method in brief: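 Sprague-Dawley rats (n = 2), cross-over design with 24 h washout between routes; 1 mg/kg iv in 20% hydroxypropyl-β-cyclodextrin in water; plasma AUC0-inf derived from concentration–time profile.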

[22] = Half life in Sprague-Dawley rat at 1 mg/kg, iv or 2 mg/kg, po; assay type: ADME, organism-based; conditions: in vivo; method in brief: as §3
[23] = Volume of distribution at steady state in Sprague-Dawley rat at 1 mg/kg, iv or 2 mg/kg, po; assay type: ADME, organism-based; conditions: in vivo, read-out: Vdss; method in brief: as §3
[24] = Plasma clearance in Sprague-Dawley rat at 1 mg/kg, iv or 2 mg/kg, po; assay type: ADME, organism-based; method in brief: as §3
[25] = Cmax in Sprague-Dawley rat at 1 mg/kg, iv or 2 mg/kg, po; assay type: ADME, organism-based; conditions: in vivo; method in brief: as §3
[26] = Tmax in Sprague-Dawley rat at 1 mg/kg, iv or 2 mg/kg, po; assay type: ADME, organism-based; conditions: in vivo; method in brief: as §3
[27] = test system: Plasma; assay: Fraction unbound in rat plasma; assay type: ADME, cell-free
[28] = Fraction unbound in rat brain; assay type: ADME, tissue-based
[29] = Partition co-efficient, log D at pH 7.4 of the compound by shake flask method; assay type: physicochemical; conditions: buffer
[30] = Kinetic solubility of the compound in potassium phosphate buffer after 4 hrs; assay type: physicochemical; conditions: read-out: Kinetic_solubility
Method in brief: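 Kinetic solubility: compound from 10 mM DMSO stock diluted into 25 mM potassium phosphate buffer and shaken 4 h. Supernatant analyzed by UPLC with PDA detection at 254 nm.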

[31] = Plasma protein binding in human; assay type: ADME, cell-free; conditions: read-out: PPB (converted)

T2 sequence (P23385 whole entry): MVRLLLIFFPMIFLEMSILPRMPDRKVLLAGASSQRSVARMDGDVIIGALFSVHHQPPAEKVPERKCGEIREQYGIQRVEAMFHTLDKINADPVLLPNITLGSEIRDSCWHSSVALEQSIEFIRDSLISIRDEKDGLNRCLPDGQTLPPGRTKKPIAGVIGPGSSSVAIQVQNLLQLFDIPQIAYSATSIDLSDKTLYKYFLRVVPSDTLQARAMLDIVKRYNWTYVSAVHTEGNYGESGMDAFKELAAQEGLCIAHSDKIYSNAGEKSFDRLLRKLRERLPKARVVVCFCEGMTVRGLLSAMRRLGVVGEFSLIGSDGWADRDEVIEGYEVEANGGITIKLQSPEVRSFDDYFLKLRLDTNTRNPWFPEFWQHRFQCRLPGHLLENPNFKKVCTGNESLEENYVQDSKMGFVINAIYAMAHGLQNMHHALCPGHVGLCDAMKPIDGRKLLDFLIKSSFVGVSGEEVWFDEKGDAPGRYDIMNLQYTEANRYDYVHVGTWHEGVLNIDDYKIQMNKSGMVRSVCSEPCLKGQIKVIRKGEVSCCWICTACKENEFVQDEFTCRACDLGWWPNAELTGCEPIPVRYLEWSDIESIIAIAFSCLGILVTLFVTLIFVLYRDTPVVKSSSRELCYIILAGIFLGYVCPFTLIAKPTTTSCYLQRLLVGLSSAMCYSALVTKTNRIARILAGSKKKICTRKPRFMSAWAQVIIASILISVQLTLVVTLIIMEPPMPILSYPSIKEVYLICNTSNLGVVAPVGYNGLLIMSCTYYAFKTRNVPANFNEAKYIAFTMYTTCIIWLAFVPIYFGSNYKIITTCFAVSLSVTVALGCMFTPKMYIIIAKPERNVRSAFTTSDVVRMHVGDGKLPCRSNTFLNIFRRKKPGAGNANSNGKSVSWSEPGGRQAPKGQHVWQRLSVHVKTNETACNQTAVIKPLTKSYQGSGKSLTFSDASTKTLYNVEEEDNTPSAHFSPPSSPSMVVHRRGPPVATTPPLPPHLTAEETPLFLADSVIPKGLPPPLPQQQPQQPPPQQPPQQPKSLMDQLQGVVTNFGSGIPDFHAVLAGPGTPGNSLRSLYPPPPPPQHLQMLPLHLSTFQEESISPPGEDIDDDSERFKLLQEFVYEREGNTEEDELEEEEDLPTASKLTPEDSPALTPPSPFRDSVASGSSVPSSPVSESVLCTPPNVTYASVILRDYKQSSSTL
T1 sequence (P41594 whole entry): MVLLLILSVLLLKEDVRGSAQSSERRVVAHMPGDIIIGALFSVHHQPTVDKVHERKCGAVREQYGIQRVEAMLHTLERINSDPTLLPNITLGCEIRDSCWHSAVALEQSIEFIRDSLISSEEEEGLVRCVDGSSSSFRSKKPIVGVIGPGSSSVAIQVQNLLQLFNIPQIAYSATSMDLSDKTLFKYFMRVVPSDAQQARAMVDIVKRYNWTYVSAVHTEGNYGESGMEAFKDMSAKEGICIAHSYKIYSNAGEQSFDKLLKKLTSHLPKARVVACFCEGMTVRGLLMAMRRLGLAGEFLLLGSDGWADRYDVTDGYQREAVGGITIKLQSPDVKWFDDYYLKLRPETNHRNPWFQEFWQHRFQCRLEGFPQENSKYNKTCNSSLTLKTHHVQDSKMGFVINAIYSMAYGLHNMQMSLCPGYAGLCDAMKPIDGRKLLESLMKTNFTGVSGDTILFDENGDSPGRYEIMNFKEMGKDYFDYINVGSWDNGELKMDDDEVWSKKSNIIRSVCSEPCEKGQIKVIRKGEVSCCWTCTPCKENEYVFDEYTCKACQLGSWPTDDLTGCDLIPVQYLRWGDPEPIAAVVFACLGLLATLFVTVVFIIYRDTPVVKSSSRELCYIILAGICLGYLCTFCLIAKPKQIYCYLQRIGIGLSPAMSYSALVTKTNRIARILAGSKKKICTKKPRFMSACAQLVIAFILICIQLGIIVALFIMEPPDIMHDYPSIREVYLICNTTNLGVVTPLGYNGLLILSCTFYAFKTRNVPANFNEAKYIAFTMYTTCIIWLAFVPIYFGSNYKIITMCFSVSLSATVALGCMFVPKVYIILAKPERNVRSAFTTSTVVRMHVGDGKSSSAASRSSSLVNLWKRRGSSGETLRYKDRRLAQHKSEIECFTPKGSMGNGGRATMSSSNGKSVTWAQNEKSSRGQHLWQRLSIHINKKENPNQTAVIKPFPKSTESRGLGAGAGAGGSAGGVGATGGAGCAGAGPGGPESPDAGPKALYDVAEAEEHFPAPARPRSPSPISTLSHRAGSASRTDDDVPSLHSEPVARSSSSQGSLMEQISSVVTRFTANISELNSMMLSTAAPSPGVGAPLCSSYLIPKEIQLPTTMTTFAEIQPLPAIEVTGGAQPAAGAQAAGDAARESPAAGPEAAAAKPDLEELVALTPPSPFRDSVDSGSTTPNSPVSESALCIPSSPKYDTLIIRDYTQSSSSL

CN(C(=O)c1cccc(Cl)c1)C1CCCC(NC(=O)c2cccc(Cl)c2)C1 (stereo unspecified)
IC50 [1]: > 10000 nM

CN(C)c1cccc(C(=O)N[C@H]2CCC[C@H](NC(=O)c3cccc(Cl)c3)C2)c1 (relative stereo)
IC50 [1]: > 10000 nM

O=C(NC1CCCC(NC(=O)c2ccccn2)C1)c1cccc(Cl)c1 (racemic)
IC50 [1]: 314 nM

COc1cccc(C(=O)NC2CCCC(NC(=O)c3ccccn3)C2)c1 (mixture of isomers)
IC50 [1]: > 10000 nM

O=C(N[C@H]1CCC[C@H](NC(=O)c2cccc(Cl)c2)C1)c1ccccc1 (relative stereo)
Ki [2]: 672 nM
IC50 [1]: 228 nM

O=C(N[C@H]1CCC[C@H](C(=O)Nc2cccc(Cl)c2)C1)c1ccccn1
IC50 [1]: 468 nM

O=C(N[C@H]1CCC[C@H](NC(=O)c2cccc(Cl)c2)C1)c1ccncc1 (relative stereo)
Ki [2]: 445 nM
IC50 [1]: 300 nM

Cc1cccc(C(=O)N[C@H]2CCC[C@]3(CN=C(c4cccc(Cl)c4)O3)C2)n1
Activity [3]: Active
Ratio [4]: 1.1
Kp at 1 h [5]: 0.5
concentration at 1 h [6]: 17 nM
concentration at 1 h [7]: 9 nM
Kp at 1 h [8]: 0.8
concentration at 1 h [9]: 910 nM
concentration at 1 h [10]: 1180 nM
Cp(f) [11]: 0.2%
fraction unbound [12]: 0.003
Intrinsic clearance [13]: 48 mL/min
Intrinsic clearance [14]: 12.5 mL/min
Intrinsic clearance [15]: 13
EC50 [16]: > 10000 nM
IC50 [17]: > 10000 nM
IC50 [1]: 23 nM

N#Cc1cccc(C(=O)N[C@H]2CCC[C@H](NC(=O)c3ccccn3)C2)c1
IC50 [1]: > 10000 nM

O=C(N[C@H]1CCC[C@H](NC(=O)c2cnccn2)C1)c1cccc(Cl)c1 (relative stereo)
IC50 [1]: 1370 nM

Cc1cccc(C(=O)N[C@H]2CCC[C@H](NC(=O)c3cccc(Cl)c3)C2)n1 (racemic)
Ki [2]: 582 nM
IC50 [1]: 290 nM

N#Cc1cccc(C(=O)N[C@@H]2CCC[C@@H](C(=O)Nc3ccccn3)C2)c1
IC50 [1]: > 10000 nM

O=C(N[C@H]1CCC[C@H](NC(=O)c2ncccn2)C1)c1cccc(Cl)c1 (relative stereo)
Ki [2]: 3790 nM
IC50 [1]: 425 nM

O=C(N[C@@H]1CCC[C@H](NC(=O)c2ccccn2)C1)c1cccc(Cl)c1 (relative stereo)
IC50 [1]: 1510 nM

O=C(N[C@H]1CCC[C@H](NC(=O)c2ccccn2)C1)c1cccc(Cl)c1
IC50 [1]: > 10000 nM

COc1ccc(C(=O)N[C@H]2CCC[C@H](NC(=O)c3cccc(Cl)c3)C2)cc1 (relative stereo)
Ki [2]: 674 nM
IC50 [1]: 266 nM

CN(C(=O)c1cccc(Cl)c1)C1CCCC(N(C)C(=O)c2cccc(Cl)c2)C1 (stereo unspecified)
IC50 [1]: > 10000 nM

O=C(N[C@@H]1CCC[C@@H](NC(=O)c2ccccn2)C1)c1cccc(Cl)c1
AUC [18]: 530 ng·h/mL
Ratio [4]: 0.67
CL [19]: 85%
bioavailability [20]: 80%
AUC [21]: 260 ng·h/mL
half-life [22]: 0.6 h
Vd [23]: 3.4 L/kg
clearance [24]: 68.3 mL/min/kg
Cmax [25]: 220 ng/mL
Tmax [26]: 2 h
Kp at 1 h [8]: 0.34
concentration at 1 h [9]: 170 nM
concentration at 1 h [10]: 500 nM
Cp(f) [11]: 11%
fraction unbound [12]: 0.22
Cp(f) [27]: 14%
fraction unbound [28]: 0.13
logD [29]: 3.2
solubility kinetic at 4 h [30]: 240 µM (≈ 85.9 µg/mL)
Intrinsic clearance [13]: 41 mL/min
fraction unbound [31]: 0.065
Intrinsic clearance [14]: 9 mL/min
Intrinsic clearance [15]: 1.1
EC50 [16]: > 10000 nM
IC50 [17]: > 10000 nM
Ki [2]: 205 nM
IC50 [1]: 62 nM

O=C(N[C@@H]1CCC[C@@H](C(=O)Nc2ccccn2)C1)c1cccc(Cl)c1
IC50 [1]: 5000 nM

Cc1cccc(C(=O)N[C@H]2CCC[C@H](NC(=O)c3ccccn3)C2)c1 (relative stereo)
IC50 [1]: 1000 nM

O=C(NC1CCCC2(CN=C(c3cccc(Cl)c3)O2)C1)c1ccccn1 (mixture of isomers)
Ki [2]: 30 nM
IC50 [1]: 647 nM

O=C(N[C@H]1CCC[C@H](NC(=O)c2ccccn2)C1)c1ccccn1
IC50 [1]: 1150 nM

N#Cc1cccnc1C(=O)NC1CCCC(NC(=O)c2cccc(Cl)c2)C1 (mixture of isomers)
Ki [2]: 1250 nM
IC50 [1]: 671 nM
